Assay results from ChEMBL document CHEMBL3351265.
One block for each compound: values may come before it. Calls of active or inactive are those of the source. The calls are words filed in the database; no cut-off is given here.

What was measured:
[1] = Reduction in EED protein expression in human Toledo cells at 10 uM after 72 hrs by Western blot analysis; assay type: functional, cell-based
Method in brief: (§1)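 DB (mutant EZH2) or Toledo (wild-type EZH2) DLBCL cells treated with compound for 72 h; lysed in RIPA buffer; 30 μg total protein resolved by SDS-PAGE, blotted to PVDF, probed for EZH2, EED, SUZ12 or H3K27me3 with HRP secondary and chemiluminescent detection; total histone H3 as loading control; 10 μM EPZ005687 as reference inhibitor.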

[2] = system: DB; assay: Reduction in SUZ12 protein expression in human DB cells at 10 uM after 72 hrs by Western blot analysis; assay type: functional, cell-based; method in brief: as §1
[3] = system: DB; assay: Reduction in EZH2 protein expression in human DB cells at 10 uM after 72 hrs by Western blot analysis; assay type: functional, cell-based; method in brief: as §1
[4] = system: DB; assay: Reduction in EED protein expression in human DB cells at 10 uM after 72 hrs by Western blot analysis; assay type: functional, cell-based; method in brief: as §1
[5] = Reduction in EZH2 protein expression in human Toledo cells at 10 uM after 72 hrs by Western blot analysis; assay type: functional, cell-based; method in brief: as §1
[6] = Reduction in SUZ12 protein expression in human Toledo cells at 10 uM after 72 hrs by Western blot analysis; assay type: functional, cell-based; method in brief: as §1
[7] = molecular target: Polycomb protein EED (Homo sapiens) (UniProt O75530)
Chain of Polycomb protein EED (Homo sapiens) (O75530 2-441 limits assumed): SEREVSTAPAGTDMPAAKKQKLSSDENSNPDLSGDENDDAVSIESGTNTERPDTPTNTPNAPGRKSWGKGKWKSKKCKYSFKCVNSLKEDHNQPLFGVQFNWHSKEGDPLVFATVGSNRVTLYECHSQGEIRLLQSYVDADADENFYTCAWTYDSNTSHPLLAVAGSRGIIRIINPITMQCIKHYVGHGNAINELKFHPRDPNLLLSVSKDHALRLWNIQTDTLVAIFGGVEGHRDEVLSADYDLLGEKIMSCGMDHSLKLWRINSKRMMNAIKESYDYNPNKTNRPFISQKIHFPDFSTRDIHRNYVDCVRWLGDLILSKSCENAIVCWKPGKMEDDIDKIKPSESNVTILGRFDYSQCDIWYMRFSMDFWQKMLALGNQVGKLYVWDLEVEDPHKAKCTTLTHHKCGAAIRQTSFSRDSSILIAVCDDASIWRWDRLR

[8] = system: DB; assay: Antiproliferative activity against human DB cells after 72 h by flow cytometry in presence of EPZ005687
[9] = molecular target: Polycomb protein EED (Homo sapiens) (UniProt O75530); remark: listed apart in the source
[10] = system: Polycomb protein EED (Homo sapiens), O75530 [V112E]; settings: 200 uM
Chain of Polycomb protein EED (Homo sapiens), O75530 [V112E] (O75530 whole entry V112E): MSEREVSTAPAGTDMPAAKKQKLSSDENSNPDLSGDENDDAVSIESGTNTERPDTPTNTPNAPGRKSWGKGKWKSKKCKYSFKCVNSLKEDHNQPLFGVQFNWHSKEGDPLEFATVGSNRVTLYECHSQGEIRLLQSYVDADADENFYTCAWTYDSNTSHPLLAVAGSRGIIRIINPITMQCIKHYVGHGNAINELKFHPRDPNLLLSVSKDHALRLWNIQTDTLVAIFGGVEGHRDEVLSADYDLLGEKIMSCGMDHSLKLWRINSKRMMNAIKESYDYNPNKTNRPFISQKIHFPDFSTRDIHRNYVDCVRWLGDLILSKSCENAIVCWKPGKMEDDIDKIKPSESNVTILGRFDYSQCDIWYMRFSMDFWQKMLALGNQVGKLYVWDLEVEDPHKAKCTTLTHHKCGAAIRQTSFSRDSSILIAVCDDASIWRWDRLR

[11] = system: DB; assay: Antiproliferative activity against human DB cells after 7 days by CCK-8 assay; assay type: functional, cell-based
Method in brief: (§2)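 DLBCL lines from ATCC grown in RPMI 1640 with 10% FBS and Pen/Strep; 1−2 × 10^4 cells per well seeded in serum-containing medium with compound, triplicate cultures; 7 days incubation; viability by CCK-8 absorbance at 450 nm (600 nm reference), expressed as percentage of absorbance relative to control cells.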

[12] = Reduction in EZH2 protein expression in human Toledo cells after 72 hrs by Western blot analysis; assay type: functional, cell-based; method in brief: as §1
[13] = system: Toledo; assay: Antiproliferative activity against human Toledo cells after 7 days by CCK-8 assay; assay type: functional, cell-based; method in brief: as §2
[14] = system: Polycomb protein EED (Homo sapiens), O75530 [L246E]; settings: 200 uM
Chain of Polycomb protein EED (Homo sapiens), O75530 [L246E] (O75530 whole entry L246E): as the sequence (O75530 whole entry V112E) above, with E112V, L246E counted along it

[15] = system: DB; assay: Reduction in SUZ12 protein expression in human DB cells after 72 hrs by Western blot analysis; assay type: functional, cell-based; method in brief: as §1
[16] = system: DB; assay: Antiproliferative activity against human DB cells at 5 uM after 72 hrs by flow cytometry in presence of 5 uM EPZ005687
[17] = molecular target: Polycomb protein EED (Homo sapiens) (UniProt O75530); remark: listed apart in the source
[18] = system: Pfeiffer; assay: Antiproliferative activity against human Pfeiffer cells after 7 days by CCK-8 assay; assay type: functional, cell-based; method in brief: as §2
[19] = system: DB; assay: Reduction in EZH2 protein expression in human DB cells after 72 hrs by Western blot analysis; assay type: functional, cell-based; method in brief: as §1
[20] = system: Toledo; assay: Antiproliferative activity against human Toledo cells at 5 uM after 72 hrs by flow cytometry in presence of 5 uM EPZ005687
[21] = system: Polycomb protein EED (Homo sapiens), O75530 [F356Y]; settings: 200 uM
Chain of Polycomb protein EED (Homo sapiens), O75530 [F356Y] (O75530 whole entry F356Y): as the sequence (O75530 whole entry V112E) above, with E112V, F356Y counted along it

[22] = system: Pfeiffer; assay: Antiproliferative activity against human Pfeiffer cells at 5 uM after 7 days by CCK-8 assay in presence of 5 uM EPZ005687; assay type: functional, cell-based
[23] = Reduction in EED protein expression in human Toledo cells after 72 hrs by Western blot analysis; assay type: functional, cell-based; method in brief: as §1
[24] = system: SU-DHL-6; assay: Antiproliferative activity against human SU-DHL6 cells at 5 uM after 7 days by CCK-8 assay in presence of 5 uM EPZ005687; assay type: functional, cell-based
[25] = system: Polycomb protein EED (Homo sapiens), O75530 [L315D]; settings: 200 uM
Chain of Polycomb protein EED (Homo sapiens), O75530 [L315D] (O75530 whole entry L315D): as the sequence (O75530 whole entry V112E) above, with E112V, L315D counted along it

[26] = system: DB; assay: Antiproliferative activity against shRNA-treated human DB cells at 2.5 to 15 uM after 3 days by Alamar blue assay; assay type: functional, cell-based
Method in brief: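 DB cells transduced with lentiviral pSICOR shRNA (mock, shEED or shEZH2); 5000 cells per well in serum-containing medium with compound, triplicate cultures; 3 days incubation; alamar blue added, plates incubated at 37 °C and read at 560 nm.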

[27] = system: SUD4; assay: Antiproliferative activity against human SU-DHL4 cells after 7 days by CCK8 assay
[28] = Reduction in SUZ12 protein expression in human Toledo cells after 72 hrs by Western blot analysis; assay type: functional, cell-based; method in brief: as §1
[29] = molecular target: Polycomb protein EED (Homo sapiens) (UniProt O75530); remark: listed apart in the source
[30] = system: DB; assay: Reduction in EED protein expression in human DB cells after 72 hrs by Western blot analysis; assay type: functional, cell-based; method in brief: as §1
[31] = system: Polycomb protein EED (Homo sapiens), O75530 [L123E]; settings: 200 uM
Chain of Polycomb protein EED (Homo sapiens), O75530 [L123E] (O75530 whole entry L123E): as the sequence (O75530 whole entry V112E) above, with E112V, L123E counted along it

[32] = system: SU-DHL-6; assay: Antiproliferative activity against human SU-DHL6 cells after 7 days by CCK-8 assay; assay type: functional, cell-based; method in brief: as §2
[33] = system: Toledo; assay: Antiproliferative activity against human Toledo cells by flow cytometry
[34] = system: SU-DHL-6; assay: Antiproliferative activity against human SU-DHL6 cells after 7 days by CCK8 assay
[35] = system: Polycomb protein EED (Homo sapiens), O75530 [L353A]; settings: 200 uM
Chain of Polycomb protein EED (Homo sapiens), O75530 [L353A] (O75530 whole entry L353A): as the sequence (O75530 whole entry V112E) above, with E112V, L353A counted along it

[36] = system: SUD4; assay: Antiproliferative activity against human SU-DHL4 cells at 5 uM after 7 days by CCK-8 assay in presence of 5 uM EPZ005687; assay type: functional, cell-based
[37] = system: Pfeiffer; assay: Antiproliferative activity against human Pfeiffer cells after 7 days by CCK8 assay
[38] = system: SUD4; assay: Antiproliferative activity against human SU-DHL4 cells after 7 days by CCK-8 assay; assay type: functional, cell-based; method in brief: as §2
[39] = molecular target: Polycomb protein EED (Homo sapiens) (UniProt O75530); remark: listed apart in the source
[40] = system: DB; assay: Reduction in SUZ12 protein expression in human DB cells at 7.5 to 30 uM after 72 hrs by Western blot analysis; assay type: functional, cell-based; method in brief: as §1
[41] = Reduction in SUZ12 protein expression in human Toledo cells at 2 to 8 uM after 72 hrs by Western blot analysis; assay type: functional, cell-based; method in brief: as §1
[42] = system: DB; assay: Reduction in EED protein expression in human DB cells at 7.5 to 30 uM after 72 hrs by Western blot analysis; assay type: functional, cell-based; method in brief: as §1
[43] = system: DB; assay: Reduction in EZH2 protein expression in human DB cells at 7.5 to 30 uM after 72 hrs by Western blot analysis; assay type: functional, cell-based; method in brief: as §1
[44] = Reduction in EZH2 protein expression in human Toledo cells at 2 to 8 uM after 72 hrs by Western blot analysis; assay type: functional, cell-based; method in brief: as §1
[45] = Reduction in EED protein expression in human Toledo cells at 2 to 8 uM after 72 hrs by Western blot analysis; assay type: functional, cell-based; method in brief: as §1

Structure (SMILES): Cc1cc(C)c(CNC(=O)c2cc(-c3ccc(CN4CCOCC4)cc3)cc3c2cnn3C2CCCC2)c(=O)[nH]1
Activity [1]: inactive
Activity [2]: inactive
Activity [3]: inactive
Activity [4]: inactive
Activity [5]: inactive
Activity [6]: inactive

ΔTm [7]: 4.29 °C
ΔTm [9]: 1.64 °C
Tm [10]: 38.2 °C
Tm [14]: 38.1 °C
ΔTm [17]: 2 °C
Tm [21]: 38.2 °C
Tm [25]: 38.1 °C
ΔTm [29]: 3.44 °C
Tm [31]: 38.2 °C
Tm [35]: 38.2 °C
ΔTm [39]: 4.08 °C
Structure (SMILES): COc1ccc(CCN2CCC(Nc3nc4ccccc4n3Cc3ccc(F)cc3)CC2)cc1
Activity [8]: Active
Activity [11]: Active
Activity [12]: Active
Activity [13]: Active
Activity [15]: Active
Activity [16]: Active
Activity [18]: Active
Activity [19]: Active
Activity [20]: Active
Activity [22]: Active
Activity [23]: Active
Activity [24]: Active
Activity [26]: inactive
Activity [27]: Active
Activity [28]: Active
Activity [30]: Active
Activity [32]: Active
Activity [33]: Active
Activity [34]: Active
Activity [36]: Active
Activity [37]: Active
Activity [38]: Active

Structure (SMILES): COc1cccc2c1C(=O)c1c(O)c3c(c(O)c1C2=O)C[C@@](O)(C(=O)CO)C[C@@H]3O[C@H]1C[C@H](N)[C@H](O)[C@H](C)O1
Activity [40]: inactive
Activity [41]: inactive
Activity [42]: inactive
Activity [43]: inactive
Activity [44]: inactive
Activity [45]: inactive
